Active and inactive are the calls of the source. The rule behind the calls is not given here.
Key:
Mus musculus [1] = assay: Hypoglycemic activity in 12 hrs fasted ICR mouse assessed as reduction in blood glucose AUC (0 to 2 hrs) at 30 mg/kg, ip measured after 2 hrs; format: functional; design: scale not given: the % may be the effect or the level left
Summary of the method: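 OGTT: 12 h-fasted ICR mice (n = 6 per group) dosed ip (10 or 30 mg/kg in 10% ricinus oil/water), with vehicle and metformin 250 mg/kg controls, 1 h before oral glucose 2 g/kg. Tail blood glucose by glucometer at 0, 0.25, 0.5, 1, 1.5 and 2 h; AUC 0−2 h computed. Food withheld.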

[2] = target: T1, Tyrosine-protein kinase JAK3 (Homo sapiens) (UniProt P52333); assay: Inhibition of JAK3 (unknown origin) at 300 uM measured after 40 mins in presence of ATP by luminescence assay relative to control
T1 sequence (whole entry): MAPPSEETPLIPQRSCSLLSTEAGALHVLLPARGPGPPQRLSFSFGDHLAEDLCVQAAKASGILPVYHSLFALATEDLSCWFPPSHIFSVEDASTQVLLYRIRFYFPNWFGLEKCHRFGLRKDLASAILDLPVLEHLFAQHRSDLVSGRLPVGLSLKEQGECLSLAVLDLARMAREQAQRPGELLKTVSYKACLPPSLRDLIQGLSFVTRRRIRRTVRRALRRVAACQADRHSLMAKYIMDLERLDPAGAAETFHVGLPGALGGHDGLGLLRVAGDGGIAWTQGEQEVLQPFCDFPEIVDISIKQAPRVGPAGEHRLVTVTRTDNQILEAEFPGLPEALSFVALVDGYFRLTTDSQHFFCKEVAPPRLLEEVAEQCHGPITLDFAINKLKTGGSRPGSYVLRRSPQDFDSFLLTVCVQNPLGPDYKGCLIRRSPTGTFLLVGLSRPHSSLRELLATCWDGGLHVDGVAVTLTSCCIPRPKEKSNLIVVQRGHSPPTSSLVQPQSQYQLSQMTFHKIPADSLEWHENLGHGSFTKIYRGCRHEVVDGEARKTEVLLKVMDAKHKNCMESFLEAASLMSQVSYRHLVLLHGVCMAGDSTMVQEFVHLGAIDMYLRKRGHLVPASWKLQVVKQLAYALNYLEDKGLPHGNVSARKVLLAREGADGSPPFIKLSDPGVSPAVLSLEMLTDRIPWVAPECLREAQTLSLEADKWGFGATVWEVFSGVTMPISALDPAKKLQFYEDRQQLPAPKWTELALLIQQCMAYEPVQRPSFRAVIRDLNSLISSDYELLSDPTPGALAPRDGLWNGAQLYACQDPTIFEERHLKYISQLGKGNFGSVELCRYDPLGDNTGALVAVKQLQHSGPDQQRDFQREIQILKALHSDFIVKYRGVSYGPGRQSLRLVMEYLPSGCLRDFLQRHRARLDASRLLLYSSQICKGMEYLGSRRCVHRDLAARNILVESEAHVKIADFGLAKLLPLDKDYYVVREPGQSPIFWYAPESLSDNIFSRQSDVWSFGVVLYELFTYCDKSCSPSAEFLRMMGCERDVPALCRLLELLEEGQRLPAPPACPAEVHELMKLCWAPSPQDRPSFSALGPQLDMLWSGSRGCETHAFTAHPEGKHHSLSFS
Summary of the method: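 Kinase reaction (50 μL): 40 mM Tris pH 7.4, 10 mM MgCl2, 0.1 mg/mL BSA, 1 mM DTT, 10 μM ATP, kinase and substrate, with 1% final DMSO. Run 40 min at 30 °C. Residual ATP read by Kinase-Glo Plus luminescence, inversely related to kinase activity.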

[3] = target: T2, Fructose-1,6-bisphosphatase 1 (Homo sapiens, UniProt P09467); assay: Inhibition of human FBPase expressed Escherichia coli BL21 in by malachite green dye based spectrophotometry
T2 sequence (P09467 whole entry): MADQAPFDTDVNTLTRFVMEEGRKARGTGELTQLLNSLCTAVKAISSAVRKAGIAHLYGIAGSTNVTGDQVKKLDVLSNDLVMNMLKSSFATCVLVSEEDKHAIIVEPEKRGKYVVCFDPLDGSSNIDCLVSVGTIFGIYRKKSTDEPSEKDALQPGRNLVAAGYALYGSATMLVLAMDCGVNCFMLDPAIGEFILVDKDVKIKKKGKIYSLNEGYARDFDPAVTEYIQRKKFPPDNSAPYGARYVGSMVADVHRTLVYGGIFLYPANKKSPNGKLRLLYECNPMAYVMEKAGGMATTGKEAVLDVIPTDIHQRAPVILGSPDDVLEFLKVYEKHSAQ
Summary of the method: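 His-tagged human liver FBPase expressed in E. coli BL21(DE3) and purified by Ni affinity. Phosphate released from FBP complexed with ammonium molybdate/malachite green and read at 620 nm against a KH2PO4 standard curve (2−60 μM). Initial rates at saturating substrate, fixed effector and varied inhibitor fitted to the Hill equation for IC50.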

Mus musculus [4] = assay: Hypoglycemic activity in 12 hrs fasted ICR mouse assessed as glucose lowering effect at 10 to 30 mg/kg, ip measured after 2 hrs; format: functional, organism-based; details: dose 10-30 mg/kg
Summary of the method: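 Fasted (12 h) male ICR mice received one intraperitoneal dose in 10% ricinus oil/water vehicle; metformin 250 mg/kg served as control. Food was withheld. Tail blood glucose was read by glucometer at 0, 1, 2, 4 and 6 h.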

[5] = Half life of the compound in buffer; format: physicochemical
Summary of the method: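 Electrophile (20 μmol) incubated at 37 °C either in pH 7.4 buffer, or in DMSO-d6/D2O (5:1), with or without glutathione. Decay followed by 1H NMR kinetics. First-order rate constant kpseudo-1st taken from ln[electrophile] versus time; t1/2 = 0.693/(60×k), in min.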

O=C(NCc1ccccc1)N1C(=O)c2ccccc2S1(=O)=O
Activity (Mus musculus [1]): 17.7% | inhibition [2]: < 50% | IC50 [3]: 3.4 µM | Activity (Mus musculus [4]): Active | half-life [5]: > 6.94 days
